Experimental findings from ChEMBL document CHEMBL1157719, “1-Indol-1-yl-propan-2-ones and related heterocyclic compounds as dual inhibitors of cytosolic phospholipase A(2)alpha and fatty acid amide hydrolase” (Bioorg Med Chem, 2010) are described below.

In experiment [1] the target is T1, Fatty-acid amide hydrolase 1 (Rattus norvegicus, UniProt P97612).
T1 sequence (P97612 whole entry): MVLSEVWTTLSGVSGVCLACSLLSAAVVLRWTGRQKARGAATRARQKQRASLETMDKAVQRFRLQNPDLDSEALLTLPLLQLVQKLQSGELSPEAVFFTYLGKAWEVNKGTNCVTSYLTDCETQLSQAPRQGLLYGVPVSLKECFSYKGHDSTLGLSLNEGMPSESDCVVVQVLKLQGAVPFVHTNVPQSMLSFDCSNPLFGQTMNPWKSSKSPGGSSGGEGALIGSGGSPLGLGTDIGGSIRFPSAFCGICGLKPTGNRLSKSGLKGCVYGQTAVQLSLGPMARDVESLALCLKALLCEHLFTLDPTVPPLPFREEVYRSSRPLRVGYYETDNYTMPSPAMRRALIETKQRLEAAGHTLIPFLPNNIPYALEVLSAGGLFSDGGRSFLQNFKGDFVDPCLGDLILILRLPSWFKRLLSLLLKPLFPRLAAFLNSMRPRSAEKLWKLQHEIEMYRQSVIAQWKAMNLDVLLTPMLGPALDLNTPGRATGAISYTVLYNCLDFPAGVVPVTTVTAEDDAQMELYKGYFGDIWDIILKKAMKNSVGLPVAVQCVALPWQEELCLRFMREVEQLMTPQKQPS
Description: Inhibition of FAAH from rat brain microsomes by RP-HPLC.

For experiment [2], the target named is T2, Fatty-acid amide hydrolase 1 (Rattus norvegicus) (UniProt P97612).
T2 sequence (whole entry): T1 sequence (P97612 whole entry)
Description: Inhibition of FAAH from rat brain microsomes at 10 uM by RP-HPLC. The essentials:
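Rat brain microsomes as FAAH source; substrate N-(2-hydroxyethyl)-4-pyren-1-ylbutanamide 100 μM solubilized with Triton X-100 0.2%. Incubated 45 min, then stopped with acetonitrile/methanol plus internal standard 6-pyren-1-ylhexanoic acid. Released 4-pyren-1-ylbutanoic acid quantified directly by RP-HPLC with fluorescence (ex 340, em 380 nm), with vs without inhibitor. Inhibitor max 10 μM; IC50 means of at least two independent determinations.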

Experiment [3] addresses T3, Cytosolic phospholipase A2 (Homo sapiens, UniProt P47712).
T3 sequence (P47712 whole entry): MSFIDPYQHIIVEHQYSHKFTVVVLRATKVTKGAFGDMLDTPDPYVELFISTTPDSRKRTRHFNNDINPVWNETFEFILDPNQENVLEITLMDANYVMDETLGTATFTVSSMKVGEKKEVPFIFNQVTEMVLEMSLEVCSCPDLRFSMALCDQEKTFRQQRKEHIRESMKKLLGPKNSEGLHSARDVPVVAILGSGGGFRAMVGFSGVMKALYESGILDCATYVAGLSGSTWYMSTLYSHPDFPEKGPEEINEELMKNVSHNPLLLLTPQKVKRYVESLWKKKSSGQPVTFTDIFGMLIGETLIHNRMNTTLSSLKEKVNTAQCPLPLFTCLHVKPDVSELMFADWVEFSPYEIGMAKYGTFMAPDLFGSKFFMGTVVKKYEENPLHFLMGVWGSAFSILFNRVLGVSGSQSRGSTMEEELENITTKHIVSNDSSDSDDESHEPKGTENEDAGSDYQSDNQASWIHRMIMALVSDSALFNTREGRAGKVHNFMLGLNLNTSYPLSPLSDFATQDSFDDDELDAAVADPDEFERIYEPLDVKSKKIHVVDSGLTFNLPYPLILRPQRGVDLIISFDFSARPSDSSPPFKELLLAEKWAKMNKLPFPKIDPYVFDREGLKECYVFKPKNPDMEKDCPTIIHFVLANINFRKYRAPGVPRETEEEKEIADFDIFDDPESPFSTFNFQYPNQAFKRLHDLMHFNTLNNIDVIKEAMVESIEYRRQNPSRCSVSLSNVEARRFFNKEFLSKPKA
Briefly: Inhibition of cPLA2 from human platelets by RP-HPLC. The essentials: (§1)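 cPLA2α purified from human platelets; substrate sonicated covesicles of SAPC 200 μM and 1,2-dioleoyl-sn-glycerol 100 μM. Reaction 60 min, stopped with acetonitrile/methanol/0.1 M EDTA-Na2 containing 4-undecyloxybenzoic acid internal standard and NDGA. Arachidonic acid released measured by RP-HPLC, UV 200 nm, after solid-phase extraction, with vs without inhibitor; max 10 μM. IC50 means of at least two independent determinations.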

Experiment [4] in a line: inhibition of MAGL up to 10 uM. The essentials: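 MAGL set up like the FAAH assay, using pyrene-labelled substrate 1,3-dihydroxypropan-2-yl 4-pyren-1-ylbutanoate; product measured by RP-HPLC with fluorescence detection; highest test concentration 10 μM.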
In experiment [5] the target is T4, Cytosolic phospholipase A2 (Homo sapiens) (UniProt P47712).
T4 sequence (whole entry): T3 sequence (P47712 whole entry)
Briefly: Inhibition of cPLA2 from human platelets at 10 uM by RP-HPLC. The essentials: as §1

In general, IC50 refers to the concentration needed to halve the response being measured. The low end stands for inhibition by little substance, the high end for a need for much substance. For orientation: inhibition means the drop in the measured response relative to a control, in per cent.

Activity calls are given as the source filed them. No cut-off for these calls is given here.

As for `CCCCCCCCc1ccc(OCC(=O)Cn2ccc3c(C(=O)O)cccc32)cc1`, the IC50 in experiment [1] and in experiment [3] was greater than 10000 nM throughout. The inhibition in experiment [2] was determined as 40%. In experiment [4], the inhibition entry is “inactive”.
In the case of `CCCCCCCCc1ccc(OCC(=O)Cn2nnc3ccccc32)cc1`, the IC50 stood at 47 nM in experiment [1] and 2200 nM in experiment [3]. Moreover, the inhibition entry in experiment [4] was “inactive”.
For the molecule `CC(C)CN(Cc1ccccc1-c1ccccc1)[C@@H]1C[C@@H](CNC(=O)/C=C/c2ccc(/C=C3\SC(=O)NC3=O)cc2)N(C(=O)c2ccccc2C(=O)c2ccc(F)cc2F)C1`, the inhibition result in experiment [2] is “inactive”. The IC50 in experiment [3] was found to be 31 nM.
With `CCCCCCCCc1ccc(OCC(=O)Cn2cc(C(=O)O)cn2)cc1`, the values for the IC50 in experiment [1] and in experiment [3] were 110 nM and 1800 nM, respectively. The inhibition entry in experiment [4] is “inactive”.
In the case of `CCCCCCCCc1ccc(OCC(=O)Cn2c(C(=O)O)cc3ccccc32)cc1`, the inhibition result in experiment [2], in experiment [5] and in experiment [4] was “inactive” in each case.
On to `CCCCCCCCc1ccc(OCC(=O)Cn2ccc3ccccc32)cc1`, for which the inhibition result in experiment [2], in experiment [5] and in experiment [4] was “inactive” each time.
For `CCCCCCCCc1ccc(OCC(=O)Cn2ccnc2)cc1`, the IC50 in experiment [1] came out at 760 nM; in experiment [3], 500 nM. Further, the inhibition entry in experiment [4] is “inactive”.
Consider `CCCCCCCCc1ccc(OCC(=O)Cn2ccc3cc(C#N)ccc32)cc1`, for which the IC50 in experiment [1] and in experiment [3] was greater than 10000 nM throughout. In addition, the inhibition in experiment [2] came out at 42%. Moreover, the inhibition entry in experiment [4] was “inactive”.
With `CCCCCCCCc1ccc(OCC(=O)Cn2ccc3cc(Cl)ccc32)cc1`, the inhibition result in experiment [2], in experiment [5] and in experiment [4] was “inactive” throughout.
For the molecule `CCCCCCCCc1ccc(OCC(=O)Cn2cc(C(C)=O)c3cc(C(=O)O)ccc32)cc1`, the inhibition entry in experiment [2] and in experiment [4] was “inactive” in each case. Also, in experiment [3], half-maximal inhibition (IC50) was put at 12 nM.
On to `CCCCCCCCc1ccc(OCC(=O)Cn2ccc3cc(C(=O)OC)ccc32)cc1`, for which the inhibition result in experiment [2] and in experiment [4] was “inactive” throughout. In experiment [3], the IC50 is greater than 10000 nM.
As to `CCCCCCCCc1ccc(OCC(=O)Cn2cc(C(=O)O)c3ccccc32)cc1`, the inhibition result in experiment [2] and in experiment [4] was “inactive” in each case. Besides, the IC50 in experiment [3] was greater than 10000 nM.
As for `O=C(CCCCCc1ccccc1)c1nc2ncccc2o1`, it took 9 nM to reach half-maximal inhibition in experiment [1] (IC50). For the same molecule, the inhibition result in experiment [5] is “inactive”.
As to `CCCCCCCCc1ccc(OCC(=O)Cn2cccc2)cc1`, the inhibition result in experiment [2], in experiment [5] and in experiment [4] was “inactive” each time.
`CCCCCCCCc1ccc(OCC(=O)Cn2cnc(C(=O)O)c2)cc1`: the half-inhibitory concentration (IC50) amounted to 1900 nM in experiment [1] and 5300 nM in experiment [3]. Further, the inhibition result in experiment [4] was “inactive”.
In the case of `CCCCCCCCc1ccc(OCC(=O)Cn2ccc(C(=O)O)c2)cc1`, the values for the IC50 in experiment [1] and in experiment [3] were 3600 nM and 5000 nM, respectively. Further, the inhibition entry in experiment [4] is “inactive”.
For `CCCCCCCCc1ccc(OCC(=O)Cn2ncc3ccccc32)cc1`, in experiment [1], the IC50 turned out to be 5000 nM. Besides, the inhibition entry in experiment [5] and in experiment [4] was “inactive” in each case.
On to `CCCCCCCCc1ccc(OCC(=O)Cn2ccc(C(=O)O)n2)cc1`, for which the concentration for half-maximal inhibition (IC50) is greater than 10000 nM in experiment [1] and 8200 nM in experiment [3]. Besides, the inhibition in experiment [2] turned out to be 39%. In experiment [4], the inhibition result is “inactive”.
Consider `CCCCCCCCc1ccc(OCC(=O)Cn2cccc2C(=O)O)cc1`, for which the inhibition entry in experiment [2], in experiment [5] and in experiment [4] was “inactive” throughout.
For the molecule `NC(=O)c1cccc(-c2cccc(OC(=O)NC3CCCCC3)c2)c1`, the inhibition result in experiment [5] is “inactive”.
With `CCCCCCCCc1ccc(OCC(=O)Cn2ccc3cc(C)ccc32)cc1`, the inhibition entry in experiment [2], in experiment [5] and in experiment [4] was “inactive” in each case.
